One molecule from ChEMBL document CHEMBL4837214, “Design, synthesis, and biological evaluation of novel tetrahydroprotoberberine derivatives to reduce SREBPs expression for the treatment of hyperlipidemia” (Eur J Med Chem, 2021) can be followed below.

Each structure is given as a SMILES string. Calls of active or inactive are those of the source. The rule behind the calls is not given here.

Data set [1] relates to HepG2. Nature of the data set: Down regulation of precursor and mature forms of SREBP-2 protein expression in human HepG2 cells after 24 hrs by Western blotting analysis. Type of data set: functional, cell-based. As to conditions: dose 5-80 µM. An outline of the steps: (§1)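 HepG2 cells treated 24 h at the indicated doses and lysed in RIPA buffer with protease inhibitors; protein quantified by BCA. Lysates run on 10% SDS-PAGE and blotted to nitrocellulose. After 5% milk block, primary antibody applied overnight at 4 °C and secondary 1 h at room temperature. β-actin served as loading reference.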

In data set [2] the target is T1, Sterol regulatory element-binding protein 1 (Homo sapiens) (UniProt P36956).
T1 sequence (whole entry): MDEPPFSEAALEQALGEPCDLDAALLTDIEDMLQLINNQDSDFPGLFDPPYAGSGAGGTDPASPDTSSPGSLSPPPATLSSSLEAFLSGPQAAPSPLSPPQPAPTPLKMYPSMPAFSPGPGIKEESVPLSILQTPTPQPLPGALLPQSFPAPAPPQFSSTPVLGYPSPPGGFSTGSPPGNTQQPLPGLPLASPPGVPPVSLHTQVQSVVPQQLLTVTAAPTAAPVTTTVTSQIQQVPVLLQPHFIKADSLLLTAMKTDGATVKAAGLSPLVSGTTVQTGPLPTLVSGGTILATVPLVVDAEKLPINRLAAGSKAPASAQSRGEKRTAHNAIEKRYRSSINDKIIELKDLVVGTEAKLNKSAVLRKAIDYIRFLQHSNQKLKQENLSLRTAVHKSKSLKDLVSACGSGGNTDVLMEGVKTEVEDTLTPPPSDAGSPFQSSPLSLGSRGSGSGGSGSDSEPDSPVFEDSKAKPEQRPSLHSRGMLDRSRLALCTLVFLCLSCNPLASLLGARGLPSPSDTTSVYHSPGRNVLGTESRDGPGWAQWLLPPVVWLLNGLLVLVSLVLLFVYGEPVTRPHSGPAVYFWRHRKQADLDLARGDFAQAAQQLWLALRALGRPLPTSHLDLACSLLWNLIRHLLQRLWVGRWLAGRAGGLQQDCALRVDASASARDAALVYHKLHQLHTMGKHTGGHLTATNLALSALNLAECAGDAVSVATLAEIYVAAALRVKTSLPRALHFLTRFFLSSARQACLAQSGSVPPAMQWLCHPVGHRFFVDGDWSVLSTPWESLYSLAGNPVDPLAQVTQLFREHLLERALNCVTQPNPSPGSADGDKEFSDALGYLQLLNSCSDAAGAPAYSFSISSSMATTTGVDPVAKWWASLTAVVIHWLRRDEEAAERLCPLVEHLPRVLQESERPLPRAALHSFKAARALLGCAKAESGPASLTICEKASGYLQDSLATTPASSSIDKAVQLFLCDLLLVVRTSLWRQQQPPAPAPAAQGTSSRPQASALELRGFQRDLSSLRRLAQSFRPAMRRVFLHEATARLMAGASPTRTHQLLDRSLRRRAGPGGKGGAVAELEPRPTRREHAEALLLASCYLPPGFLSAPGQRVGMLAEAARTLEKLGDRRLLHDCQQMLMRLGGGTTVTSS
Description: Induction of SREBP degradation in human HepG2 cells at 10 uM preincubated with cycloheximide for 1 hr followed by compound additon by Western blot analysis. In kind it is cell-based. An outline of the steps:
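HepG2 cells pretreated 1 h with cycloheximide at […]. Medium then switched to cycloheximide plus vehicle or compound at […] for varying times. SREBP decay rate followed by Western blot of lysates.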

In data set [3] the test system is HepG2. Description: Cytotoxicity against human HepG2 cells assessed as reduction in cell viability at 10 uM after 24 hrs by CCK8 assay. Type of data set: functional.
Data set [4] concerns HepG2. Nature of the data set: Down regulation of intracellular TC level in human HepG2 cells at 10 uM measured after 24 hrs. In kind it is functional, cell-based. The gist of the method: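 HepG2 cells grown in six-well plates and exposed 24 h to compound at […]. Cells collected in PBS and sonicated (5 s on, 10 s off, 60 s total). Total cholesterol or triglyceride measured with a colorimetric determination kit.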

Data set [5] is described as follows: Toxicity in high fat diet-induced C57BL/6J mouse assessed as reduction in body weight at 170 to 340 mg/kg, po measured every week for 6 weeks. Type of data set: organism-based. The note with it: in vivo, 1008 h, dose 170-340 mg/kg. The gist of the method: (§2)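 Male C57BL/6J mice, six weeks old, fed a 45%-fat diet (HFD) for 15 weeks; chow-fed mice served as controls. Obese mice were randomized to vehicle (0.1% w/v CMC-Na) or 170 or 340 mg/kg, gavaged daily for 6 weeks while diet continued. Body weight, food intake, organ weights, serum lipids, tissue histology (H&E, Oil red O), liver SREBP blots and liver qPCR followed.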

Data set [6] concerns HepG2. Description: Effect on PCSK9 protein expression in human HepG2 cells at 10 uM incubated for 24 hrs by Western blotting analysis. Type of data set: functional, cell-based. An outline of the steps:
as §1

The test system of data set [7] is HepG2. Nature of the data set: Down regulation of FASN gene expression in human HepG2 cells by qRT-PCR analysis. Type of data set: functional, cell-based.
Data set [8] in a line: Cmax in Sprague-Dawley rat at 10 mg/kg, po measured upto 24 hrs by LC-MS/MS analysis. In kind it is ADME, organism-based. Also noted: route oral, dose 10 mg/kg, time <=24. The note with it: in vivo. An outline of the steps: (§3)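 Six SD rats split into two groups of three, dosed 1 mg/kg IV or 10 mg/kg orally. IV blood drawn at 2, 5, 15, 30 min and 1, 2, 4, 6, 8, 12 h. Oral blood drawn at 5, 15, 30 min and 1, 2, 4, 6, 8, 12, 24 h. Serum drug measured by LC/MS/MS. Parameters are the average of three runs.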

The nature of data set [9]: MRT (0 to infinity) in Sprague-Dawley rat at 10 mg/kg, po measured upto 24 hrs by LC-MS/MS analysis. In kind it is ADME, organism-based. As to conditions: in vivo. An outline of the steps: as §3
The nature of data set [10]: Tmax in Sprague-Dawley rat at 1 mg/kg, iv measured upto 12 hrs by LC-MS/MS analysis. In kind it is ADME, organism-based. The note with it: in vivo. An outline of the steps:
as §3

Data set [11] in a line: Oral bioavailability in Sprague-Dawley rat at 10 mg/kg measured upto 24 hrs by LC-MS/MS analysis. In kind it is ADME, organism-based. The note with it: in vivo. An outline of the steps: as §3
For data set [12], the system named is Mus musculus. Nature of the data set: Hypoglycemic activity in high fat diet-induced C57BL/6J mouse assessed as improvement in glucose tolerance at 170 to 340 mg/kg, po administered daily for 6 weeks and measured up to 120 mins by OGTT method. The note with it: dose 170-340 mg/kg. In kind it is functional, organism-based. An outline of the steps:
as §2

The test system of data set [13] is Mus musculus. Nature of the data set: Hypoglycemic activity in high fat diet-induced C57BL/6J mouse assessed as improvement in insulin tolerance at 170 to 340 mg/kg, po administered daily for 6 weeks and measured up to 120 mins by ITT method. Type of data set: functional, organism-based. As to conditions: dose 170-340 mg/kg. The gist of the method: as §2
Data set [14] has as its system Mus musculus. Description: Hypolipidemic activity in high fat diet-induced C57BL/6J mouse assessed as reduction in serum TG level at 170 to 340 mg/kg, po administered daily for 6 weeks. In kind it is functional, organism-based. As to conditions: dose 170-340 mg/kg. An outline of the steps: as §2
Data set [15] has as its system Mus musculus. Description: Hypolipidemic activity in high fat diet-induced C57BL/6J mouse assessed as reduction in serum TC level at 170 to 340 mg/kg, po administered daily for 6 weeks. Type of data set: functional, organism-based. The note with it: dose 170-340 mg/kg. The gist of the method: as §2
For data set [16], the system named is Mus musculus. Description: […] activity in high fat diet-induced C57BL/6J mouse assessed as reduction in LDLR mRNA level in liver at 170 to 340 mg/kg, po administered daily for 6 weeks by qRT-PCR analysis. In kind it is functional, organism-based. The note with it: dose 170-340 mg/kg. An outline of the steps: as §2
The test system of data set [17] is Mus musculus. Description: Hypolipidemic activity in high fat diet-induced C57BL/6J mouse assessed as reduction in cell size of BAT at 170 to 340 mg/kg, po administered daily for 6 weeks by H and E staining based assay. In kind it is functional, organism-based. As to conditions: dose 170-340 mg/kg. The gist of the method: as §2

`COc1ccc2c(c1OCC1CCCCC1)CN1CCc3cc4c(cc3C1C2)OCO4` (configuration not stated): the figures for the Activity result in data set [1], in [3] and in [5] were “Dose-Dependent Effect”, 93% and “Toxic”, respectively. Also, the outcome in [2], in data set [4], in data set [7], in [12], in data set [13] and in data set [14] was Active. The outcome in data set [15], in data set [16] and in data set [17] was Active. The result in [6] was inactive. This molecule displayed a Cmax in [8] of 428 ng/mL. For the same molecule, the MRT inf in data set [9] amounted to 8.03 h. For the same molecule, in data set [10], the time to peak (Tmax) was found to be 1.98 min. The bioavailability in data set [11] was 65.1%.
